Laboratory results taken from ChEMBL document CHEMBL1156919, “Synthesis and induction of apoptosis signaling pathway of ent-kaurane derivatives” (Bioorg Med Chem, 2010).
The source made the active and inactive calls. The rule behind the calls is not given here.

Assays:
RAW264.7 [1] = test: Cytotoxicity against mouse RAW264.7 cells assessed as reduction in cell viability after 24 hrs by MTT assay; type: functional, cell-based; conditions: RAW264.7, 24 h
How it was run: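 RAW 264.7 mouse macrophage line kept in RPMI 1640 with 10% FBS, L-glutamine and antibiotics. Treated with 1–100 μM for 24 h, then MTT at 37 °C for 4 h. Formazan taken up in DMSO and read at 540 nm. Triplicate, at least three independent experiments. IC50 is the concentration giving 50% loss of viability relative to untreated cells.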

RAW264.7 [2] = test: Induction of apoptosis in mouse RAW264.7 cells assessed as caspase 8 activation at 5 uM after 24 hrs by fluorimetry; type: functional, cell-based
How it was run: (§1)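 RAW cells treated with 5 μM for 24 h, with or without 40 μM z-VAD. Caspase activity read fluorimetrically in cytosolic extracts. Substrates: Ac-DEVD-AMC for caspase-3, Ac-IETD-AFC for caspase-8, Ac-LEHD-AFC for caspase-9. Means ± SD of three independent experiments run in triplicate.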

RAW264.7 [3] = test: Decrease in Bcl-xl protein expression in mouse RAW264.7 cells at 5 uM by Western blot; type: functional, cell-based
How it was run: (§2)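 RAW 264.7 cells incubated with 5 μM and sampled at several time points. Cytosolic extracts run on SDS–PAGE (10–15% gels) and blotted to PVDF. Probed for p53, Bax, Bcl-2, Bcl-xl, XIAP, IAP-1 and IAP-2, then HRP secondary and chemiluminescence. β-actin served as loading control. Protein measured by Bio-Rad assay.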

RAW264.7 [4] = test: Induction of apoptosis in mouse RAW264.7 cells assessed as caspase 9 activation at 5 uM after 24 hrs by fluorimetry; type: functional, cell-based; how it was run: as §1
HeLa = test: Cytotoxicity against human HeLa cells assessed as reduction in cell viability after 24 hrs by MTT assay; type: functional, cell-based
How it was run: (§3)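 Cancer cells kept in DMEM with 10% FBS, L-glutamine and antibiotics. Exposed to 1–100 μM for 24 h, then MTT at 37 °C for 4 h. Formazan dissolved in DMSO and read at 540 nm. Triplicate wells, at least three independent experiments. Viability reduction expressed against untreated cultures. IC50 is the concentration giving 50% loss of viability.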

RAW264.7 [5] = test: Induction of apoptosis in mouse RAW264.7 cells assessed as caspase 9 activation at 5 uM in presence of 40 uM caspase inhibitor z-VAD after 24 hrs by fluorimetric assay; type: functional, cell-based; how it was run: as §1
RAW264.7 [6] = test: Induction of apoptosis in mouse RAW264.7 cells assessed as caspase 3 activation at 5 uM after 24 hrs by fluorimetry; type: functional, cell-based; how it was run: as §1
RAW264.7 [7] = test: Increase in p53 protein expression in mouse RAW264.7 cells at 5 uM by Western blot; type: functional, cell-based; how it was run: as §2
RAW264.7 [8] = test: Induction of apoptosis in mouse RAW264.7 cells assessed as caspase 8 activation at 5 uM in presence of 40 uM caspase inhibitor z-VAD after 24 hrs by fluorimetric assay; type: functional, cell-based; how it was run: as §1
RAW264.7 [9] = test: Decrease in IAP protein expression in mouse RAW264.7 cells at 5 uM by Western blot; type: functional, cell-based; how it was run: as §2
RAW264.7 [10] = test: Induction of apoptosis in mouse RAW264.7 cells at 5 uM in presence of 40 uM caspase inhibitor z-VAD after 24 hrs by flow cytometry; type: functional, cell-based
How it was run: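 RAW 264.7 cells given 5 μM for 24 h, with or without 40 μM z-VAD. Stained with 0.005% (w/v) PI and analysed by flow cytometry. Apoptotic percentage taken from a forward scatter versus PI fluorescence dot plot. Three independent experiments in triplicate, means ± SD.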

RAW264.7 [11] = test: Increase in Bax protein expression in mouse RAW264.7 cells at 5 uM by Western blot; type: functional, cell-based; how it was run: as §2
[12] = Toxicity in thioglycolate-induced mouse peritoneal macrophages assessed as induction of apoptosis after 24 hrs by flow cytometry; type: cell-based; conditions: peritoneal macrophage cell
How it was run: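 Peritoneal macrophages collected from thioglycolate-injected mice and treated across a concentration range for 24 h. Stained with PI and analysed by flow cytometry for apoptotic percentage. Means ± SD of three independent experiments done in duplicate.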

HepG2 = test: Cytotoxicity against human HepG2 cells assessed as reduction in cell viability after 24 hrs by MTT assay; type: functional, cell-based; conditions: HepG2, 24 h; how it was run: as §3
RAW264.7 [13] = test: Induction of apoptosis in mouse RAW264.7 cells at 1 to 25 uM after 24 hrs by flow cytometry; type: functional, cell-based
How it was run: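 RAW 264.7 cells exposed to 1–25 μM for 24 h. Stained with 0.005% (w/v) propidium iodide and analysed at once by flow cytometry. Apoptotic and necrotic fractions taken from a forward scatter versus PI fluorescence dot plot. Means ± SD of three independent experiments in triplicate.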

[14] = Toxicity in thioglycolate-induced mouse peritoneal macrophages assessed as reduction in cell viability after 24 hrs by MTT assay; type: cell-based; conditions: peritoneal macrophage cell
How it was run: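 Primary peritoneal macrophages from thioglycolate-injected mice exposed to a range of concentrations for 24 h. Viability read by MTT at 37 °C for 4 h, formazan dissolved in DMSO, absorbance at 540 nm. Three independent experiments in duplicate, means ± SD.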

RAW264.7 [15] = test: Decrease in Bcl-2 protein expression in mouse RAW264.7 cells at 5 uM by Western blot; type: functional, cell-based; how it was run: as §2
RAW264.7 [16] = test: Induction of apoptosis in mouse RAW264.7 cells assessed as caspase 3 activation at 5 uM in presence of 40 uM caspase inhibitor z-VAD after 24 hrs by fluorimetric assay; type: functional, cell-based; how it was run: as §1
HT-29 = test: Cytotoxicity against human HT-29 cells assessed as reduction in cell viability after 24 hrs by MTT assay; type: functional, cell-based; conditions: HT-29, 24 h; how it was run: as §3

In the case of `C=C1[C@@H]2CC[C@H]3[C@]4(C)CCC[C@@](C)(C(=O)OC)[C@H]4CC[C@]3(C2)[C@H]1O`, the IC50 (RAW264.7 [1]) is reported as over 100 µM.
`COC(=O)[C@]1(C)CCC[C@@]2(C)[C@@H]3CC[C@@H]4C[C@]3(C=C4C)CC[C@@H]21` gave an IC50 (RAW264.7 [1]) of 100 µM.
Work on `C=C1[C@@H]2CC=C3[C@@](CC[C@@H]4[C@](C)(C(=O)OC)CCC[C@@]34C)(C2)[C@H]1OC(C)=O` yielded an IC50 (RAW264.7 [1]) of 35 µM.
With `C=C1C(=O)[C@@]23CC[C@@H]4[C@](C)(C(=O)OC)CCC[C@@]4(C)C2=CC[C@@H]1C3` the Activity (RAW264.7 [2]) was “Active”, the Activity (RAW264.7 [3]) was “Active” and the Activity (RAW264.7 [4]) was “Active”. For the same molecule, the IC50 (HeLa) was 25 µM, the Activity (RAW264.7 [5]) was “inactive” and the Activity (RAW264.7 [6]) was “Active”. The Activity (RAW264.7 [7]) was “Active”, the Activity (RAW264.7 [8]) was “inactive” and the Activity (RAW264.7 [9]) was “Active”. The Activity (RAW264.7 [10]) was “inactive”, the Activity (RAW264.7 [11]) was “Active” and the Activity [12] was “Non-toxic”. For the same molecule, the IC50 (HepG2) was over 100 µM, the Activity (RAW264.7 [13]) was “Active” and the IC50 (RAW264.7 [1]) was 5 µM. The Activity [14] was “Non-toxic”, the Activity (RAW264.7 [15]) was “Active” and the Activity (RAW264.7 [16]) was “inactive”. The IC50 (HT-29) was 25 µM.
Molecule `C=C1[C@@H]2CC[C@H]3[C@]4(C)CCC[C@@](C)(C(=O)O)[C@H]4CC[C@]3(C2)[C@H]1O` has an IC50 (RAW264.7 [1]) of over 100 µM.
In the case of `C=C1[C@@H]2CC=C3[C@@](CC[C@@H]4[C@](C)(C(=O)OC)CCC[C@@]34C)(C2)[C@H]1O`, the IC50 (RAW264.7 [1]) is reported as over 100 µM.
For `C=C1C[C@@]23CC[C@H]4[C@@](C)(CCC[C@@]4(C)C(=O)OCc4ccccc4)[C@@H]2CC[C@@H]1C3` [KAURENOIC ACID BENZYL ESTER], the IC50 (RAW264.7 [1]) was 25 µM.
`COC(=O)[C@]1(C)CCC[C@@]2(C)[C@@H]3CC[C@@H]4C[C@@]3(CC[C@@H]21)C[C@H]4/C=N/O` gave an IC50 (RAW264.7 [1]) of 35 µM.
With `C=C1C[C@@]23CC[C@@H]4[C@](C)(C(=O)O)CCC[C@@]4(C)C2=CC[C@@H]1C3` [GRANDIFLORENIC ACID] the IC50 (RAW264.7 [1]) was 15 µM.
With `C=C1[C@@H]2CC[C@H]3[C@]4(C)CCC[C@@](C)(C(=O)OC)[C@H]4CC[C@]3(C2)[C@H]1OC(C)=O` the IC50 (RAW264.7 [1]) was 25 µM.
`C=C1C[C@@]23CC[C@@H]4[C@](C)(CO)CCC[C@@]4(C)C2=CC[C@@H]1C3` showed an IC50 (RAW264.7 [1]) of 35 µM.
Molecule `C=C1C(=O)[C@@]23CC[C@H]4[C@@](C)(CCC[C@@]4(C)C(=O)O)[C@@H]2CC[C@@H]1C3` has an IC50 (RAW264.7 [1]) of 35 µM.
In the case of `COC(=O)[C@]1(C)CCC[C@@]2(C)[C@@H]3CC[C@@H]4C[C@@]3(CC[C@@H]21)C[C@@]4(C)OC`, the IC50 (RAW264.7 [1]) is reported as over 100 µM.
In the case of `COC(=O)[C@]1(C)CCC[C@@]2(C)C3=CC[C@@H]4C[C@@]3(CC[C@H]12)C[C@]4(O)CO`, the IC50 (RAW264.7 [1]) is reported as 25 µM.
For `COC(=O)[C@]1(C)CCC[C@@]2(C)[C@@H]3CC[C@@H]4C[C@@]3(CC[C@@H]21)C[C@H]4C=O`, the IC50 (RAW264.7 [1]) was over 100 µM.
`C=C1C[C@@]23CC[C@@H]4[C@](C)(CO)CCC[C@@]4(C)[C@@H]2CC[C@@H]1C3` gave an IC50 (RAW264.7 [1]) of over 100 µM.
